From ChEMBL document CHEMBL2346548, “Design, synthesis, and structure-activity relationship studies of tryptanthrins as antitubercular agents” (J Nat Prod, 2013)
Converted amounts (≈) assume the structure as drawn.

Experiments:
[1] = Cmax in C57BL/6 mouse at 40 mg/kg, po; assay type: ADME, organism-based; design: dose 40 mg/kg, route oral; conditions: in vivo
Outline: (§1)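 Female C57BL/6 mice, single 40 mg/kg oral gavage; three mice per time point; plasma at 30 min to 24 h, LC-MS; noncompartmental parameters reported as means.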

[2] = AUC (0 to infinity) in C57BL/6 mouse at 40 mg/kg, po; assay type: ADME, organism-based; design: dose 40 mg/kg, route oral, time infinity; conditions: plasma
[3] = Tmax in C57BL/6 mouse at 40 mg/kg, po; assay type: ADME, organism-based; design: dose 40 mg/kg, route oral; conditions: in vivo; outline: as §1
[4] = Oral bioavailability in Sprague-Dawley rat at 20 mg/kg; assay type: ADME, organism-based; conditions: in vivo
[5] = Elimination half life in Sprague-Dawley rat at 5 mg/kg, iv; assay type: ADME, organism-based; design: dose 5 mg/kg, route intravenous; conditions: in vivo, read-out: beta t1/2 (converted)
Outline: (§2)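 Male Sprague-Dawley rats (n = 3), single 5 mg/kg iv dose as solution in PEG300/DMSO 50:50; plasma sampled 0.083–24 h, LC-MS bioanalysis; noncompartmental analysis, means.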

[6] = Clearance in Sprague-Dawley rat at 5 mg/kg, iv; assay type: ADME, organism-based; design: dose 5 mg/kg, route intravenous; conditions: in vivo; outline: as §2
[7] = Volume of distribution in Sprague-Dawley rat at 5 mg/kg, iv; assay type: ADME, organism-based; design: dose 5 mg/kg, route intravenous; conditions: in vivo; outline: as §2
[8] = AUC (0 to infinity) in Sprague-Dawley rat at 5 mg/kg, iv; assay type: ADME, organism-based; design: time infinity, dose 5 mg/kg, route intravenous; conditions: plasma
[9] = Half life in Sprague-Dawley rat at 20 mg/kg, po; assay type: ADME, organism-based; design: dose 20 mg/kg, route oral; conditions: in vivo
[10] = Tmax in Sprague-Dawley rat at 20 mg/kg, po; assay type: ADME, organism-based; design: dose 20 mg/kg, route oral; conditions: in vivo
[11] = Cmax in Sprague-Dawley rat at 20 mg/kg, po; assay type: ADME, organism-based; design: dose 20 mg/kg, route oral; conditions: in vivo
[12] = AUC (0 to infinity) in Sprague-Dawley rat at 20 mg/kg, po; assay type: ADME, organism-based; design: time infinity, dose 20 mg/kg, route oral; conditions: plasma
[13] = Permeability across basolateral to apical side in human Caco2 cells incubated for 1 hr at 37 degC by HPLC-MS/MS method; assay type: ADME, cell-based; conditions: Caco-2
[14] = Permeability across apical to basolateral side in human Caco2 cells incubated for 1 hr at 37 degC by HPLC-MS/MS method; assay type: ADME, cell-based; conditions: Caco-2
Outline: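 TC7 (Caco-2 subclone) monolayer; 10 μM compound in 1% DMSO in HBSS-MES pH 6.5 on apical donor side, basolateral receiver pH 7.4; shaken 1 h at 37 °C; receiver sampled, HPLC-MS/MS; duplicate means.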

[15] = Protein binding in human plasma at 10 uM incubated for 8 hrs at 37 degC by equilibrium dialysis method; assay type: ADME, cell-free; conditions: read-out: PPB (converted)
Outline: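 Equilibrium dialysis: 10 μM compound in 1% DMSO in human plasma vs 0.05 M phosphate buffer pH 7.5 across 12–14 K cutoff membrane, at least 8 h at 37 °C; HPLC-photodiode detection at 230 nm; duplicate means.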

[16] = Metabolic stability in human liver microsomes assessed as parent compound remaining at 1 uM incubated for 1 hr by HPLC-MS/MS method; assay type: ADME, Microsome; conditions: read-out: Stability
Outline: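 Pooled mixed-gender human liver microsomes (0.3 mg/mL protein), 1 μM compound with NADP-regenerating system in phosphate buffer pH 7.4, 1 h at 37 °C; parent measured at start and end by HPLC-MS/MS; duplicate means.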

[17] = Solubility in simulated gastric fluid at pH 1.5 by HPLC method; assay type: physicochemical
Outline: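 Compound at 200 μM final in 2% DMSO in simulated gastric fluid, shaken 24 h at room temperature; HPLC-photodiode array detection at 230 nm; duplicate means.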

[18] = Solubility in simulated intestinal fluid at pH 7.6 by HPLC method; assay type: physicochemical
Outline: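 Simulated intestinal fluid medium; each analogue 200 μM final in 2% DMSO, shaken 24 h at room temperature, then HPLC with photodiode array read at 230 nm; duplicate, means given.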

Vero = test: Cytotoxicity against african green monkey Vero cells; assay type: cell-based, Chlorocebus sabaeus; conditions: Chlorocebus sabaeus, Vero; read-out: IC50
[19] = system: Mycobacterium tuberculosis; test: Antitubercular activity against non-replicating Mycobacterium tuberculosis H37Rv incubated for 10 days by LORA method; assay type: functional; conditions: 240 h
Outline: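 H37Rv carrying pFCA-luxAB was adapted to low oxygen by gradual self-depletion in a sealed, slowly stirred flask. It was then exposed to compounds for 10 days under anaerobic conditions. Cultures recovered for 28 h in ambient oxygen before n-decanal substrate was added and luminescence read. MIC was the lowest concentration giving a 90% reduction in luminescence versus untreated controls.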

[20] = system: Mycobacterium tuberculosis; test: Antitubercular activity against Mycobacterium tuberculosis H37Rv incubated at 37 degC for 14 days in presence of 40% human serum by microplate alamar blue assay; assay type: functional; conditions: 336 h
Outline: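 This is the MABA run in 7H9 broth containing 40% human serum. Compounds were 2-fold serially diluted, and wells were inoculated with H37Rv at 2 × 10⁵ CFU/mL. Incubation was at 37 °C for 14 days, then Alamar Blue was added. MIC was the lowest concentration preventing the blue-to-pink colour change.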

[21] = system: Mycobacterium tuberculosis; test: Antitubercular activity against Mycobacterium tuberculosis H37Rv incubated at 37 degC for 7 days by microplate alamar blue assay; assay type: functional; conditions: Mycobacterium tuberculosis, H37Rv, 168 h
Outline: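 Mtb H37Rv was grown in 7H9 broth with glycerol, Casitone, 10% OADC and 0.05% Tween 80 to OD600 0.4. Compounds were 2-fold serially diluted from DMSO stocks in 7H9, and wells were inoculated at 2 × 10⁵ CFU/mL. After 7 days at 37 °C, Alamar Blue was added and read after a further 24 h. MIC was the lowest concentration preventing the blue-to-pink change.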

[22] = Aqueous solubility in PBS buffer at pH 7.4 by HPLC method; assay type: physicochemical; conditions: PBS buffer, read-out: solubility
Outline: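 Compound at 200 μM final in 2% DMSO in PBS pH 7.4, shaken 24 h at room temperature; quantified by HPLC with photodiode array detection at 230 nm; duplicate, mean reported.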

[23] = Efflux ratio in human Caco2 cells incubated for 1 hr at 37 degC by HPLC-MS/MS method; assay type: ADME, cell-based; conditions: Caco-2
[24] = Cmax in C57BL/6 mouse at 40 mg/kg, po formulated in 0.5% methylcellulose; assay type: ADME, organism-based; design: dose 40 mg/kg, route oral; conditions: in vivo; outline: as §1
[25] = Half life in C57BL/6 mouse at 40 mg/kg, po formulated in 0.5% methylcellulose; assay type: ADME, organism-based; design: dose 40 mg/kg, route oral; conditions: in vivo; outline: as §1
[26] = Tmax in C57BL/6 mouse at 40 mg/kg, po formulated in 0.5% methylcellulose; assay type: ADME, organism-based; design: dose 40 mg/kg, route oral; conditions: in vivo; outline: as §1
[27] = AUC (0 to infinity) in C57BL/6 mouse at 40 mg/kg, po formulated in 0.5% methylcellulose; assay type: ADME, organism-based; design: dose 40 mg/kg, route oral, time infinity; conditions: in vivo
[28] = system: Mycobacterium tuberculosis; test: Antitubercular activity against Mycobacterium tuberculosis Erdman ATCC 35801 infected in C57BL/6 mouse assessed as viable bacterial load in spleen at 200 mg/kg twice daily through gavage 5 days per week for 4 weeks starting on 10th day post-infection (reference value: 4.79 +/- 0.21 log10CFU/spleen); assay type: functional
[29] = system: Mycobacterium tuberculosis; test: Antitubercular activity against Mycobacterium tuberculosis Erdman ATCC 35801 infected in C57BL/6 mouse assessed as viable bacterial load in spleen at 200 mg/kg/day through gavage 5 days per week for 4 weeks starting on 10th day post-infection (reference value: 4.79 +/- 0.21 log10CFU/spleen); assay type: functional
[30] = system: Mycobacterium tuberculosis; test: Antitubercular activity against Mycobacterium tuberculosis Erdman ATCC 35801 infected in C57BL/6 mouse assessed as viable bacterial load in lung at 200 mg/kg twice daily through gavage 5 days per week for 4 weeks starting on 10th day post-infection (reference value: 6.49 +/- 0.10 log10CFU/lung); assay type: functional
[31] = system: Mycobacterium tuberculosis; test: Antitubercular activity against Mycobacterium tuberculosis Erdman ATCC 35801 infected in C57BL/6 mouse assessed as viable bacterial load in lung at 200 mg/kg/day through gavage 5 days per week for 4 weeks starting on 10th day post-infection (reference value: 6.49 +/- 0.10 log10CFU/lung); assay type: functional
Salmonella typhimurium [32] = test: Toxicity in Salmonella typhimurium TA100 assessed as compound level per well causing cytotoxicity at 0.25 to 240 ug/well in absence of rat liver S9 fraction; assay type: organism-based; conditions: salmonella enterica subsp. enterica serovar typhimurium
Outline: (§3)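 MicroAmes: strains preincubated with or without Aroclor-induced rat liver S9, duplicate wells, six concentrations 0.25–250 μg equivalents/well; DMSO vehicle, 4-nitroquinoline-N-oxide (−S9) and 2-aminoanthracene (+S9) positive controls; revertant colonies counted; cytotoxicity noted as reduced revertants or background lawn; precipitation recorded.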

Salmonella typhimurium [33] = test: Toxicity in Salmonella typhimurium TA100 assessed as compound level per well causing cytotoxicity at 0.25 to 240 ug/well in presence of rat liver S9 fraction; assay type: organism-based; conditions: salmonella enterica subsp. enterica serovar typhimurium; outline: as §3
Salmonella typhimurium [34] = test: Mutagenicity in Salmonella typhimurium TA100 assessed as mean revertant colonies at 0.25 to 240 ug/well in presence of rat liver S9 fraction; assay type: toxicity, organism-based; conditions: salmonella enterica subsp. enterica serovar typhimurium; outline: as §3
Salmonella typhimurium [35] = test: Mutagenicity in Salmonella typhimurium TA100 assessed as mean revertant colonies at 0.25 to 240 ug/well in absence of rat liver S9 fraction; assay type: toxicity, organism-based; conditions: salmonella enterica subsp. enterica serovar typhimurium; outline: as §3
Salmonella typhimurium [36] = test: Mutagenicity in Salmonella typhimurium TA98 assessed as mean revertant colonies at 0.25 to 240 ug/well in presence of rat liver S9 fraction; assay type: toxicity, organism-based; conditions: salmonella enterica subsp. enterica serovar typhimurium; outline: as §3
Salmonella typhimurium [37] = test: Mutagenicity in Salmonella typhimurium TA98 assessed as mean revertant colonies at 0.25 to 240 ug/well in absence of rat liver S9 fraction; assay type: toxicity, organism-based; conditions: salmonella enterica subsp. enterica serovar typhimurium; outline: as §3
[38] = Cmax in C57BL/6 mouse at 40 mg/kg, po formulated in 30% HP-beta-CD; assay type: ADME, organism-based; design: dose 40 mg/kg, route oral; conditions: in vivo; outline: as §1
[39] = Tmax in C57BL/6 mouse at 40 mg/kg, po formulated in 30% HP-beta-CD; assay type: ADME, organism-based; design: dose 40 mg/kg, route oral; conditions: in vivo; outline: as §1
[40] = AUC (0 to infinity) in C57BL/6 mouse at 40 mg/kg, po formulated in 30% HP-beta-CD; assay type: ADME, organism-based; design: time infinity, dose 40 mg/kg, route oral; conditions: plasma

Row | SMILES | bioavailability [4] [%] | half-life [5] [h] | clearance [6] [mL/min/kg] | Vd [7] [L/kg] | AUC(0-inf) [8] [ng·h/mL] | half-life [9] [h] | Tmax [10] [h] | Cmax [11] [ng/mL] | AUC(0-inf) [12] [ng·h/mL] | Papp B→A at 1 h [13] [×10⁻⁶ cm/s] | Papp A→B at 1 h [14] [×10⁻⁶ cm/s] | fraction unbound at 8 h, 10 µM [15] | remaining at 1 h, 1 µM [16] [%] | solubility [17] [µM] | solubility [18] [µM] | IC50 (Vero) [µg/mL] | MIC90 [19] [µg/mL] | MIC [20] [µg/mL] | MIC [21] [µg/mL] | solubility [22] [µM] | further results
1 | O=C1c2cc(C(=O)N3CCCCC3)ccc2-n2c1nc1ccccc1c2=O | 3.16 | 0.88 | 81 | 6.21 | 1070 | 7.34 | 1 | 30 | 140 | 26 | 59.9 | 0.011 | 105 | 10.2 (≈ 3.67 µg/mL) | 27.5 (≈ 9.88 µg/mL) | > 10 | > 10 | 2 | 0.25 (≈ 0.696 µM) | 16.3 (≈ 5.86 µg/mL) | Cmax [1]: 112 ng/mL; AUC(0-inf) [2]: 1300 ng·h/mL; Tmax [3]: 2 h; efflux ratio at 1 h [23]: > 1
2 | O=C1c2ccccc2-n2c1nc1c(c2=O)CCCC1 | 30.1 | 3.98 | 5.67 | 1.62 | 16500 | 6.29 | 4.67 | 2030 | 19900 | 52.4 | 85.4 | 0.043 | 18 | 53 (≈ 13.4 µg/mL) | 73.4 (≈ 18.5 µg/mL) | 8.7 (≈ 34.5 µM) | 10.5 (≈ 41.6 µM) | 1 | 0.5 (≈ 1.98 µM) | 54.9 (≈ 13.8 µg/mL) | Cmax [24]: 1930 ng/mL; half-life [25]: 4.99 h; Tmax [26]: 1.5 h; AUC(0-inf) [27]: 5280 ng·h/mL; efflux ratio at 1 h [23]: > 1; log10cfu [28]: 4.89; log10cfu [29]: 4.88; log10cfu [30]: 6.6; log10cfu [31]: 6.5; Activity (Salmonella typhimurium [32]): >= 25 ug; Activity (Salmonella typhimurium [33]): >= 25 ug; Activity (Salmonella typhimurium [34]): Non-toxic; Activity (Salmonella typhimurium [35]): Non-toxic; Activity (Salmonella typhimurium [36]): Non-toxic; Activity (Salmonella typhimurium [37]): Non-toxic; Cmax [38]: 2260 ng/mL; Tmax [39]: 0.5 h; AUC(0-inf) [40]: 2570 ng·h/mL
